Measured values: article PMC3862411 (International Journal for Parasitology, Drugs and Drug …, 2012)
Where “and” joins values, the source holds several entries; their conditions need not be identical. Identical values can stand only once. Marks after values point to notes of the source that are not given here.

Columns and labels:
[1] = Drug concentrations in GI contents and mucosal tissues; format: in vivo, lambs; conditions: for Drug concentration, abomasal mucosa / Drug concentration, intestinal mucosa: IR 0.2 mg/kg, lambs
Summary of the method: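 After intraruminal 0.2 mg/kg test compound, four infected lambs per time point were killed at 0.5, 1 and 2 days. Abomasal and cranial jejunum contents and mucosal tissue were sampled, stored at −20 °C and assayed by validated fluorescence HPLC (C18, 30 °C, ex 365/em 475 nm). Values are in ng/g, mean ± SD, n = 4.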

[2] = format: in vivo, lambs; conditions: for AUC: area under the concentration vs time curve extrapolated to infinity / Cmax: peak plasma concentration / Tmax: time to peak plasma concentration / t 1/2 el: elimination half-life: mean ± SD, n = 6
Summary of the method: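 Six infected lambs per group got test compound intraruminally at 0.2 mg/kg. Heparinized jugular blood was taken before and at 0, 3, 6, 9 h and 1–13 days, spun at 2000g for 20 min, and plasma assayed by fluorescence HPLC. Non-compartmental analysis: Cmax observed; AUC by trapezoidal rule extrapolated to infinity; t½ = ln2/λz; MRT from AUMC/AUC. Mean ± SD; ANOVA or Kruskal–Wallis.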

Nematodirus spp. = test: Adult nematode worm counts and efficacy 14 days post-treatment; format: in vivo; conditions: small intestine, 14 days post-administration, IR 0.2 mg/kg
Summary of the method: (§1)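 Romney Marsh lambs (27.2 ± 4.48 kg), naturally infected with resistant GI nematodes and grazing lucerne/clover pasture, got a single intraruminal dose of test compound at 0.2 mg/kg. Six treated and six untreated lambs were killed by captive bolt at day 14. Abomasal, small and large intestinal contents were counted by WAAVP guidelines. Geometric mean worm burdens gave % efficacy, treated versus untreated.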

resistant GI nematodes = test: Faecal egg count reduction test; format: in vivo, GI nematodes in lambs; conditions: IR 0.2 mg/kg; for FECRT: 14 days post-treatment vs untreated control; for Mean epg (range), arithmetic mean of eggs per gram of faeces: Day 14 post-treatment
Summary of the method: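 Faeces were sampled at day −1 and day 14 after a single intraruminal 0.2 mg/kg dose to naturally infected lambs. Eggs per gram were counted by modified McMaster. FECRT compared arithmetic mean epg of treated versus untreated controls at day 14, with 95% confidence limits per Coles. Counts were compared by Kruskal–Wallis.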

Trichuris spp. = test: Adult nematode worm counts and efficacy 14 days post-treatment; format: in vivo; conditions: large intestine, 14 days post-administration, IR 0.2 mg/kg
Summary of the method: as §1

[3] = tested on: resistant Haemonchus contortus; format: in vivo; conditions: for Total mass of H. contortus specimens recovered: day 1 and 2 post-treatment, IR 0.2 mg/kg
Summary of the method: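 Infected lambs got test compound intraruminally at 0.2 mg/kg, four killed at 0.5, 1 and 2 days. The total H. contortus mass from abomasal contents was washed in 4 °C saline, blotted, weighed and frozen at −20 °C. Drug was measured by fluorescence HPLC (C18, 0.2% acetic acid/methanol/acetonitrile 1.6/60/38.4, 1.5 ml/min, 30 °C, ex 365/em 475 nm). n = 4.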

Teladorsagia spp. = test: Adult nematode worm counts and efficacy 14 days post-treatment; format: in vivo; conditions: abomasum, 14 days post-administration, IR 0.2 mg/kg
Summary of the method: as §1

Trichostrongylus axei = test: as above; format: in vivo; conditions: abomasum, 14 days post-administration, IR 0.2 mg/kg
Summary of the method: as §1

[4] = tested on: Trichostrongylus colubriformis; test: as above; format: in vivo; conditions: small intestine, 14 days post-administration, IR 0.2 mg/kg
Summary of the method: as §1

Cooperia spp. = test: as above; format: in vivo; conditions: small intestine, 14 days post-administration, IR 0.2 mg/kg
Summary of the method: as §1

Haemonchus spp. = test: as above; format: in vivo; conditions: abomasum, 14 days post-administration, IR 0.2 mg/kg
Summary of the method: as §1

mammalian P-gp = conditions: in vitro; ref Lespine et al., 2007; cited from earlier work
[5] = sheep (lambs), abomasal mucosa, other: intraruminal, 0.2 mg/kg
[6] = sheep, plasma, other: intraruminal, 0.2 mg/kg

CC[C@H](C)[C@H]1O[C@]2(CC[C@@H]1C)C[C@@H]1C[C@@H](C/C=C(\C)[C@@H](O[C@H]3C[C@H](OC)[C@@H](O[C@H]4C[C@H](OC)[C@@H](O)[C@H](C)O4)[C@H](C)O3)[C@@H](C)/C=C/C=C3\CO[C@@H]4[C@H](O)C(C)=C[C@@H](C(=O)O1)[C@]34O)O2 [IVM, ivermectin]
Drug concentration, abomasal mucosa ([1]; 0.5 days post-treatment): 76.5 ± 9.83^a ng/g
Drug concentration, intestinal mucosa ([1]; 0.5 days post-treatment): 198 ± 55.7^a ng/g
Drug concentration, abomasal mucosa ([1]; 1 day post-treatment): 58.2 ± 8.75^a ng/g
Drug concentration, intestinal mucosa ([1]; 1 day post-treatment): 117 ± 26.8^a ng/g
Drug concentration, abomasal mucosa ([1]; 2 days post-treatment): 42.6 ± 4.53^a ng/g
Drug concentration, intestinal mucosa ([1]; 2 days post-treatment): 128 ± 51.4^a ng/g
Time up to which drug was detected in plasma ([2]; lambs, IR 0.2 mg/kg): up to 8 days post-treatment
AUC: area under the concentration vs time curve extrapolated to infinity ([2]; lambs, IR 0.2 mg/kg, plasma): 23.6 ± 7.63^a ng d/ml
Cmax: peak plasma concentration ([2]; lambs, IR 0.2 mg/kg, plasma): 9.02 ± 1.47^b ng/ml
Tmax: time to peak plasma concentration ([2]; lambs, IR 0.2 mg/kg, plasma): 1.06 ± 0.52^a days
t 1/2 el: elimination half-life ([2]; lambs, IR 0.2 mg/kg, plasma): 1.15 ± 0.30^a days
Efficacy, Nematodirus spp. (Nematodirus spp.): 99.5%
Worm counts (geometric mean), Nematodirus spp. (Nematodirus spp.): 4.87
FECRT (resistant GI nematodes): 0%
Mean epg (range), arithmetic mean of eggs per gram of faeces (resistant GI nematodes): 4620^a (1860–12480)
Efficacy, Trichuris spp. (Trichuris spp.): 100%
Worm counts (geometric mean), Trichuris spp. (Trichuris spp.): 0
Total mass of H. contortus specimens recovered [3]: 1.02 to 1.38 g
Efficacy, Teladorsagia spp. (Teladorsagia spp.): 99.7%
Worm counts (geometric mean), Teladorsagia spp. (Teladorsagia spp.): 5
Efficacy, Trichostrongylus axei (Trichostrongylus axei): 100%
Worm counts (geometric mean), Trichostrongylus axei (Trichostrongylus axei): 0
Efficacy, Trichostrongylus colubriformis [4]: 99.3%
Worm counts (geometric mean), Trichostrongylus colubriformis [4]: 6.28
Efficacy, Cooperia spp. (Cooperia spp.): 98.2%
Worm counts (geometric mean), Cooperia spp. (Cooperia spp.): 3.08
Efficacy, Haemonchus spp. (H. contortus) (Haemonchus spp.): 20.1%
Worm counts (geometric mean), Haemonchus spp. (Haemonchus spp.): 1021

CO/N=C1\C[C@]2(C[C@@H]3C[C@@H](C/C=C(\C)C[C@@H](C)/C=C/C=C4\CO[C@@H]5[C@H](O)C(C)=C[C@@H](C(=O)O3)[C@]45O)O2)O[C@H](/C(C)=C/C(C)C)[C@H]1C [MXD, moxidectin]
Concentrations in GI contents and mucosal tissues compared to IVM and ABM ([1]; 2 days post-treatment): significantly lower
concentration at 0.5 days [1, 5]: 65.5 ± 9.74 ng/g
concentration at 1 day [1, 5]: 48.3 ± 12.7 ng/g
concentration at 2 days [1, 5]: 30.1 ± 5.8 ng/g
Plasma mean residence time (MRT) compared to ABM and IVM ([2]; lambs, IR 0.2 mg/kg): significant longer
Time up to which drug was detected in plasma ([2]; lambs, IR 0.2 mg/kg): ≤ 13 days post-treatment
AUC: area under the concentration vs time curve extrapolated to infinity ([2]; lambs, IR 0.2 mg/kg, plasma): 29.5 ± 3.87^a ng d/ml
Cmax [2, 6]: 11.3 ± 2.87 ng/mL
Tmax [2, 6]: 13 h
half-life [2, 6]: 113 h
Efficacy, Nematodirus spp. (Nematodirus spp.): 100%
Worm counts (geometric mean), Nematodirus spp. (Nematodirus spp.): 0
FECRT (resistant GI nematodes): 86% and 86.8%
Mean epg (range), arithmetic mean of eggs per gram of faeces (resistant GI nematodes): 570^b (240–960)
Efficacy, Trichuris spp. (Trichuris spp.): 100%
Worm counts (geometric mean), Trichuris spp. (Trichuris spp.): 0
Total mass of H. contortus specimens recovered [3]: 0.13 to 0.14 g
Drug concentrations recovered within adult H. contortus compared to ABM and IVM ([3]; day 2 post-treatment): lower
Efficacy, Teladorsagia spp. (Teladorsagia spp.): 100%
Worm counts (geometric mean), Teladorsagia spp. (Teladorsagia spp.): 0
Efficacy, Trichostrongylus axei (Trichostrongylus axei): 100%
Worm counts (geometric mean), Trichostrongylus axei (Trichostrongylus axei): 0
Affinity by mammalian P-gp compared to avermectin-type compounds (mammalian P-gp): lower affinity
Efficacy, Trichostrongylus colubriformis [4]: 100%
Worm counts (geometric mean), Trichostrongylus colubriformis [4]: 0
Efficacy, Cooperia spp. (Cooperia spp.): 100%
Worm counts (geometric mean), Cooperia spp. (Cooperia spp.): 0
Efficacy, Haemonchus spp. (H. contortus) (Haemonchus spp.): 89.6%
Worm counts (geometric mean), Haemonchus spp. (Haemonchus spp.): 133

abamectin [ABM]
Drug concentration, abomasal mucosa ([1]; 0.5 days post-treatment): 76.8 ± 11.6^a ng/g
Drug concentration, intestinal mucosa ([1]; 0.5 days post-treatment): 203 ± 11.5^a ng/g
Drug concentration, abomasal mucosa ([1]; 1 day post-treatment): 78 ± 24.2^a ng/g
Drug concentration, intestinal mucosa ([1]; 1 day post-treatment): 152 ± 12.4^a ng/g
Drug concentration, abomasal mucosa ([1]; 2 days post-treatment): 64.6 ± 45.4^ab ng/g
Drug concentration, intestinal mucosa ([1]; 2 days post-treatment): 118 ± 85.9^a ng/g
Time up to which drug was detected in plasma ([2]; lambs, IR 0.2 mg/kg): up to 8 days post-treatment
AUC: area under the concentration vs time curve extrapolated to infinity ([2]; lambs, IR 0.2 mg/kg, plasma): 34.8 ± 11.3^a ng d/ml
Cmax: peak plasma concentration ([2]; lambs, IR 0.2 mg/kg, plasma): 13.6 ± 2.64^a ng/ml
Tmax: time to peak plasma concentration ([2]; lambs, IR 0.2 mg/kg, plasma): 0.90 ± 0.26^a days
t 1/2 el: elimination half-life ([2]; lambs, IR 0.2 mg/kg, plasma): 1.10 ± 0.25^a days
Efficacy, Nematodirus spp. (Nematodirus spp.): 99.8%
Worm counts (geometric mean), Nematodirus spp. (Nematodirus spp.): 2.32
FECRT (resistant GI nematodes): 0%
Mean epg (range), arithmetic mean of eggs per gram of faeces (resistant GI nematodes): 4460^a (1200–6000)
Efficacy, Trichuris spp. (Trichuris spp.): 100%
Worm counts (geometric mean), Trichuris spp. (Trichuris spp.): 0
Total mass of H. contortus specimens recovered [3]: 1.13 to 1.50 g
Efficacy, Teladorsagia spp. (Teladorsagia spp.): 100%
Worm counts (geometric mean), Teladorsagia spp. (Teladorsagia spp.): 0
Efficacy, Trichostrongylus axei (Trichostrongylus axei): 100%
Worm counts (geometric mean), Trichostrongylus axei (Trichostrongylus axei): 0
Efficacy, Trichostrongylus colubriformis [4]: 100%
Worm counts (geometric mean), Trichostrongylus colubriformis [4]: 0
Efficacy, Cooperia spp. (Cooperia spp.): 100%
Worm counts (geometric mean), Cooperia spp. (Cooperia spp.): 0
Efficacy, Haemonchus spp. (H. contortus) (Haemonchus spp.): 39.7%
Worm counts (geometric mean), Haemonchus spp. (Haemonchus spp.): 769
